SUMO1 PPI mod = alters human SUMO1 binding to SIM partners. SUMO1 binding to a labelled peptide, TR-FRET, 1 h. hit rate 0.33% among 360,000. AID 602429. inhibition, % at 20 µM. P63165; in the data active = inhibition above about 37%
Target sequence (P63165 whole entry, looked up): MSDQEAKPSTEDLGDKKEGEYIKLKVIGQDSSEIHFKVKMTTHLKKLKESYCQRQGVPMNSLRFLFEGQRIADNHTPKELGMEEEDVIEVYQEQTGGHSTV
Scp1 inh = Scp-1 (human) phosphatase inhibition; Q9GZU7; Recombinant Scp1, phosphopeptide, malachite green phosphate absorbance; inhibition, % at 20 µM; hit rate 0.88% among 340,000; AID 493091;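 active = inhibition above about 50% at 20 µM, limit read from the data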;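 note: plate controls were DMSO wells with enzyme for no effect and wells lacking enzyme for full effect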
Target sequence (Q9GZU7 76-261 limits assumed): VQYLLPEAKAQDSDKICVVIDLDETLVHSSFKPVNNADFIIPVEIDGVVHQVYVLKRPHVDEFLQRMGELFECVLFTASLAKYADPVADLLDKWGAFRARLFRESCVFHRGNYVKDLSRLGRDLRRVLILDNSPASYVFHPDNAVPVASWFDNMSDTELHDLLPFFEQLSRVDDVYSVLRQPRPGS
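Material – SCP-1 phosphatase catalytic domain, residues 76-261 · Buffer or medium – Acidic Tris acetate buffer with magnesium and detergent · Also added – Phospho 17-mer peptide substrate · Compound – single 20 µM dose, 1% DMSO · Times – 45 min room-temperature reaction, 5 min colour, 30 min stabiliser · Technique – Phosphate-binding colour reagent, absorbance read at 630 nm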
HKDC1 inhibitor = blocks human hexokinase HKDC1 activity. recombinant HKDC1, G6PDH/diaphorase resazurin coupled fluorescence. inhibition, % at 20 µM. hit rate 0.16% among 340,000;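 active = inhibition above about 35% when tested at 20 µM, limit read from the data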;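 note: plate controls were DMSO wells with enzyme for no effect and DMSO wells lacking enzyme for full effect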
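Material: recombinant HKDC1 hexokinase; Amount: HKDC1 at 5 µg/mL; Medium: Tris pH 8.0 buffer with MgCl2, Tween-20, BSA, BME; Schedule: 90 min reaction incubation at room temperature, dark; Technique: coupled resazurin fluorescence, excitation 525 nm, emission 613 nm.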
LMPTP block = blocks human LMPTP phosphatase. inhibition, % at 20 µM. hit rate 0.22% among 360,000. P24666. recombinant LMPTP-A, OMFP fluorogenic substrate, fluorescence intensity;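 active = compounds that cut the enzyme signal by at least half of the control window in the single-dose screen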;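 note: plate controls were DMSO wells with enzyme plus substrate for no effect and substrate without enzyme for full effect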
Target sequence (P24666 whole entry, looked up): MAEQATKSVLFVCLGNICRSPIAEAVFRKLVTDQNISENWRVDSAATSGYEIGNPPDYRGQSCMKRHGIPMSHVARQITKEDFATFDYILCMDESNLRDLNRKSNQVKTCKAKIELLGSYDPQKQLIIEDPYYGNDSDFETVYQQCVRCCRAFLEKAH
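Test system: LMPTP-A, protein tyrosine phosphatase of low molecular weight; Input: 0.625 nM enzyme; Incubation: 50 min dark incubation at room temperature; Signal: endpoint fluorescence intensity from OMFP dephosphorylation; Read-out basis: % inhibition versus control wells.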
STEP block = inhibitors of human striatal-enriched phosphatase STEP; hit rate 0.25% among 360,000; inhibition, % at 20 µM; P54829; recombinant STEP, OMFP fluorogenic substrate, fluorescence;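 active = inhibition at 20 µM, scaled per plate between control wells, above about 37%, limit read from the data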;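 note: 0% = DMSO with enzyme and substrate and 100% = substrate only without enzyme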
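medium = Bis-Tris buffer pH 6.0, 2.5 mM DTT, 0.005% Tween 20 | test system = STEP (striatal-enriched tyrosine phosphatase) enzyme, cell-free | measure = normalized % inhibition | compound dosing = 20 µM, 1% DMSO | also added = 25 µM OMFP | schedule = reaction 20 min, ambient temperature | measured by = fluorescence read at 480 nm ex / 540 nm em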
DNMT1 inh = blocks human DNA methyltransferase DNMT1; P26358; DNMT1 molecular beacon, Hinp1I cleavage, fluorescence; inhibition (reported as % activation of signal), % at 10 µM; hit rate 0.83% among 360,000; AID 588458; in the data active = inhibition above about 50%
DNMT1 interf DR = counter-screen for DNMT1 inhibitors: spectral interference, dose response. shares compounds with DNMT1 inh. molecular beacon fluorescence. IC50, µM. 200 tested, under 10 active. AID 602382; call rule not given here
DNMT1 inh conf = DNMT1 inhibition confirmation, single concentration | DNMT1 molecular beacon HinP1I cleavage, fluorescence | shares compounds with DNMT1 inh | inhibition, % at 10 µM | AID 602385 | hit rate 8% among 2,300;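 active = average inhibition of at least 30% in the single-concentration confirmation test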
Beacon interf = beacon fluorescence artifact counter-screen; shares compounds with DNMT1 inh; activation (fluorescence interference), % at 10 µM; DNMT1 molecular beacon spectral interference counterscreen, fluorescence 485/520; hit rate 1% among 2,300; AID 602387;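 active = activation of at least 30% at 10 µM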;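 note: DNMT1 catalytic domain with a HinP1I cleavage step and a FAM/dabcyl DNA beacon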
* hit, by the source's call; nt = no result given. Only some compounds are listed: those with a hit (about 1.8% of all), similar ones and a draw of the others.

SMILES	SUMO1 PPI mod	Scp1 inh	HKDC1 inhibitor	LMPTP block	STEP block	DNMT1 inh	DNMT1 inh conf	Beacon interf	others
CCCCNC(=O)C1(C)CCCCN1C(=O)c1ccc2c(c1)C(C)(C)CCC2(C)C (centres undefined)	6	nt	nt	1	0	-1	nt	nt
Cc1ccc(NC(=O)Nc2nnc(-c3ccccc3F)s2)cc1	1	-9	-2	0	-1	56*	4	1
CCOC(=O)c1cc(-c2ccccc2)n(CC2CC(c3ccc(OC)cc3)=NO2)n1 (centres undefined)	2	-11	0	0	0	1	nt	nt
O=C(O)Cn1ncc2c1-c1ccoc1CC2	9	5	17	-1	-2	89*	5	1
COc1cccc(NS(=O)(=O)c2ccc3c(c2)N(C(C)=O)CCO3)c1	-4	3	-2	-1	-2	1	nt	nt
COc1ccc(N2C(c3ccsc3)=Cc3cc4c(cc3C2c2c[nH]c3ccccc23)OCO4)cc1 (centres undefined)	-13	nt	nt	6	nt	nt	nt	nt
COc1ccc2c3c([nH]c2c1)C(C)N(CCC(=O)NN)CC3 (centres undefined)	-3	-6	2	0	8	64*	4	4
Cc1ccc(-c2ccc(/C=N\NC(=O)c3cc4c(ccc5ccccc54)o3)o2)cc1[N+](=O)[O-]	-4	-7	8	4	4	72*	2	-2
CCOc1ccc(C(=O)CN2CCN(S(=O)(=O)c3ccc(F)cc3)CC2)cc1	-3	7	-6	-3	2	-11	nt	nt
S=c1[nH]nc(-c2ccco2)n1/N=C/C=C/c1ccco1	14	5	8	2	5	83*	2	3
O=C(N/N=C/C=C/c1ccco1)c1cccnc1	11	16	-5	1	2	9	nt	nt
C=C(C)C(=O)Nc1cccc(C2=NOC3(C2)C[C@H](C(N)=O)N(C(=O)CC)C3)c1 (some centres undefined)	62*	64*	-6	0	3	99*	55*	1	DNMT1 interf DR=>99
CCN(C1CCCCC1)S(=O)(=O)CCNC(=O)c1ccc(OC)cc1	2	nt	nt	-2	-1	1	nt	nt
CC1(C(=O)NS(=O)(=O)c2cccc(C#N)c2)CCN1C(=O)CCC1CCCC1 (centres undefined)	-1	nt	nt	-2	0	0	nt	nt
COc1ccccc1N1C(=O)c2cccnc2C1=O	-13	-6	-2	0	-3	-1	nt	nt
O=C(O)c1ccc2c(c1)S(=O)(=O)c1cc(N3CCN(c4cnccn4)CC3)ccc1C2=O	-22	nt	nt	4	8	1	nt	nt
O=C(CCN1C(=O)/C(=C/C=C/c2ccccc2)SC1=S)Nc1cccnc1	-8	-6	1	4	0	62*	0	0
COc1ccc(NC(=O)CSc2ccc3c4c(cccc24)C(=O)c2ccccc2-3)cc1	-10	-7	2	3	0	61*	5	1
O=C(COC(=O)/C=C/c1ccco1)Nc1ccccc1	-11	46	1	14	0	25	nt	nt
CC(C)n1c(=S)[nH]c2scc(-c3cccs3)c2c1=O	-1	45	0	15	3	80*	14	-1
Cc1cc2cc(CNS(=O)(=O)c3ccc4ccccc4c3)ccc2n1C	-17	-4	1	9	2	54*	4	1
C[C@H](NC(=O)C1CCN(S(=O)(=O)c2ccccc2)CC1)C(=O)NCc1cccnc1	0	nt	nt	-2	-3	-1	nt	nt
O=[N+]([O-])c1ccc(NN=Cc2cccc([N+](=O)[O-])c2)cc1	-14	-8	-4	36	13	72*	4	-1
O=C(COC(=O)c1ccccc1Cl)Nc1ccc2[nH]c(=O)[nH]c2c1	7	-3	-3	0	0	1	nt	nt
Cc1ccc(-n2cccc2/C=C2\C(=N)N3N=C(c4ccco4)SC3=NC2=O)cc1	104*	97*	14	44	63*	87*	5	-7
SMILES	SUMO1 PPI mod	Scp1 inh	HKDC1 inhibitor	LMPTP block	STEP block	DNMT1 inh	DNMT1 inh conf	Beacon interf	others
COc1cc(CCc2ccccc2)c(C(=O)O)c(O)c1C/C=C(/C)CCC=C(C)C	77*	1	7	2	-1	61*	84*	-9	DNMT1 interf DR=>99
O=C(Nc1cccc(Cl)c1)c1cc2c(=O)n3ccccc3nc2s1	6	-8	0	24	2	62*	7	18
CC1=C/C(=C\c2ccc(Br)o2)C(=O)O1	6	82*	3	11	24	106*	46*	-2	DNMT1 interf DR=>99
CCOC(=O)C1=CCN(S(=O)(=O)c2ccccc2C)C1c1ccc(Cl)cc1 (centres undefined)	7	nt	nt	2	4	-3	nt	nt
Cc1[nH]n(-c2ncc(-c3ccc(Cl)cc3)s2)c(=O)c1C(c1ccc(Cl)cc1)C(C#N)C#N (centres undefined)	16	8	20	6	1	83*	8	0
CCCS(=O)(=O)NC(=O)C1(C)CCN(C(=O)c2cccnc2Oc2ccccc2)C1 (centres undefined)	-6	nt	nt	-3	2	-1	nt	nt
C=CC[C@@H](CC(=O)N[C@@H](CO)Cc1ccccc1)C(=O)NC[C@H](OC(=O)[C@@H](CC=C)Cc1ccc(F)cc1)c1ccccc1	0	-8	-4	-1	1	2	nt	nt
Cn1ccc2c(N3c4ccccc4CCc4ccccc43)cc3c(c21)C1CCC3O1 (centres undefined)	-7	nt	nt	5	6	50*	1	2
N#Cc1cnn(Cc2ccccc2)c1N	3	-9	-4	-5	-2	72*	2	3
CCN(C(=O)C(C)N1C(=O)/C(=C/c2ccco2)SC1=S)C1CCS(=O)(=O)C1 (centres undefined)	-3	36	11	4	15	63*	0	1
Cc1ccc(F)c(S(=O)(=O)NC(=O)C2(C)CCN2C(=O)CC2CCCCC2)c1 (centres undefined)	3	nt	nt	-2	-4	3	nt	nt
CC1CCCN(CCCNC(=O)C2CCC(CNS(=O)(=O)c3cccc4nsnc34)CC2)C1 (centres undefined)	-30	1	-2	0	-3	50*	4	2
Cc1cccc(NC(=S)NCCN2CCOCC2)c1	1	-10	-6	-6	3	0	nt	nt
O=C(Cc1ccccc1)Nc1ccc(N2CCCC2)cc1	-1	2	6	37	1	94*	6	-4
CC(=O)c1cccc(NC(=O)C2(C)Cc3c(-c4ccccc4)ccnc3O2)c1 (centres undefined)	5	nt	nt	2	2	-2	nt	nt
Cc1ccc(Cc2c(-c3ccc(C#N)cc3)nc3c4ccccc4ccn23)cc1	-8	nt	nt	1	0	-3	nt	nt
